Consider one compound from ChEMBL document CHEMBL4342521 (J Med Chem, 2020).

Active and inactive are the calls of the source. The rule behind the calls is not given here.

In data set [1] the test system is RS4-11. In words: Induction of apoptosis in human RS4:11 cells harboring wild type p53/FLT3 assessed as cleavage of pro-caspase 3 at 100 nM after 24 hrs by Western blot analysis. In kind it is functional, cell-based. A digest of the protocol: (§1)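 Cells (1,500,000 per well) grown 12 h, then drug-treated as specified. Lysed in RIPA buffer, sonicated, centrifuged, protein normalized by BCA. Run on 4–12% Bis-Tris gels in MES, transferred, probed overnight at 4 °C with primary antibodies at 1/1000. Actin served as reference for LC3-II quantitation.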
For orientation: Immunoblotting shows a protein as a band on a membrane.

Data set [2] can be described thus: Cmax in BALB/c mouse at 50 mg/kg, po via gavage after 24 hrs by Lc-MS/MS analysis. The data set is classed as ADME, organism-based. Set-up: dose 50 mg/kg, route oral. To be noted: in vivo.
Data set [3] in a line: Half life in BALB/c mouse at 50 mg/kg, po via gavage after 24 hrs by Lc-MS/MS analysis. The data set is classed as ADME, organism-based. To be noted: in vivo.
A short description of data set [4]: Oral bioavailability in BALB/c mouse at 50 mg/kg dosed via gavage after 24 hrs by Lc-MS/MS analysis. The data set is classed as ADME, organism-based. To be noted: in vivo.
The nature of data set [5]: Mutagenecity in Salmonella typhimurium TA100 at 10 uM in presence of S9 liver homogenate after 2 to 3 days by mini-Ames test. Particulars: salmonella enterica subsp. enterica serovar typhimurium, s9, 10 µM. The data set is classed as toxicity. The essentials:
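Compound was tested at a final 10 μM undiluted plus four serial dilutions, with S9 mix and glucose/biotin/trace-histidine exposure solution, for 100 min at 37 °C. Reversion medium was added and cultures dispensed to 96 wells for 2–3 days at 37 °C. Yellow or partial-yellow wells were scored positive; 2-aminoanthracene was the positive control.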

For data set [6], the system named is MV4-11. Nature of the data set: Induction of apoptosis in human MV4-11 cells harboring wild type p53/FLT3-ITD mutant assessed as cleavage of pro-caspase 3 at 100 nM after 24 hrs by Western blot analysis. In kind it is functional, cell-based. A digest of the protocol:
as §1

The nature of data set [7]: AUC (0 to infinity) in BALB/c mouse at 50 mg/kg, po via gavage after 24 hrs by Lc-MS/MS analysis. In kind it is ADME, organism-based. Details: dose 50 mg/kg, time infinity, route oral. Particulars: in vivo.

As for `Cc1[nH]c2ccccc2c1CCNCc1ccc(/C=C/C(=O)NO)cc1` [PANOBINOSTAT], the result in data set [1] and in data set [6] was Active. In data set [2], the highest level (Cmax) was 116 ng/mL. In data set [3], this compound gave a half-life of 2.9 h. This compound displayed a bioavailability in data set [4] of 4.62%. In data set [5], the Activity entry is “Toxic”. The compound further gave a total exposure AUC(0-inf) in data set [7] of 126 ng·h/mL.

As usually defined, the Cmax is the maximum level reached in the sampled fluid or tissue. As usually defined, the half-life is how long it takes for the measured level to halve. Usually bioavailability stands for the share of a dose that reaches the circulation, judged against a reference dose that is usually intravenous. A word on the AUC(0-inf): it is the area under the concentration-time curve extrapolated to infinity. A lower AUC(0-inf) goes with low exposure.
